{"source": "ChEMBL document CHEMBL1157317", "about": "“Vanillic acid glycoside and quinic acid derivatives from Gardeniae Fructus” (J Nat Prod, 2006)", "key": {"[1]": {"assay": "Antioxidant activity assessed as inhibition of 2,2'-azobis(2-amidinopropane)dihydrochloride-induced lipid peroxidation at 3.125 ug/ml by ferric thiocyanate system relative to control", "assay_type": "functional", "in_short": "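Linoleic acid emulsified in Tween, peroxidation induced by AAPH; oxidation followed by ferric thiocyanate method.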"}, "[2]": {"assay": "Antioxidant activity assessed as superoxide anion scavenging activity by xanthine oxidase oxidation system relative to control", "assay_type": "functional", "in_short": "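Superoxide produced by xanthine oxidase (1.4 × 10-8 units) with 0.1 mM xanthine in 40 mM sodium carbonate buffer pH 10.2 containing 0.1 mM EDTA, 50 µg/mL BSA and […]; 20 min at 25 °C, stopped with CuCl2. Formazan read at 560 nm; IC50 as concentration scavenging 50% of superoxide.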"}, "[3]": {"target": "Human immunodeficiency virus type 1 integrase (Human immunodeficiency virus 1, UniProt Q7ZJM1)", "sequence (Q7ZJM1 whole entry)": "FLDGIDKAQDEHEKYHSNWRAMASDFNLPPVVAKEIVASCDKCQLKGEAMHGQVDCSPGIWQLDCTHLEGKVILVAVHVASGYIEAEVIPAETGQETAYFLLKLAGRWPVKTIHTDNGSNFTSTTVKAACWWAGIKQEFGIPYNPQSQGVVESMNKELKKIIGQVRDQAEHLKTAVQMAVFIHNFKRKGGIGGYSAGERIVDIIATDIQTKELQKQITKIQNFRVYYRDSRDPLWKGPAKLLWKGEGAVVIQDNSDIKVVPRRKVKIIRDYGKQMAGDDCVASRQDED", "assay": "Inhibition of HIV1 recombinant integrase expressed in Escherichia coli"}, "[4]": {"system": "Radical scavenging activity", "assay": "Antioxidant activity assessed as DPPH free radical scavenging activity relative to control", "assay_type": "functional", "in_short": "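Test samples in EtOH mixed with 100 µM ethanolic DPPH, incubated 30 min at 37 °C; absorbance read at 515 nm. Percent inhibition calculated against ethanol-treated control; IC50 taken as concentration scavenging 50% of DPPH radicals.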"}}}
{"molecule": "O=C(/C=C/c1ccc(O)c(O)c1)O[C@H]1[C@H](O)C[C@](O)(C(=O)O)C[C@H]1OC(=O)/C=C/c1ccc(O)c(O)c1", "values": [{"measurement": "inhibition", "setting": "[1]", "value": 51.7, "unit": "%"}, {"measurement": "IC50", "setting": "[2]", "value": 3.3, "unit": "µg/mL"}, {"measurement": "IC50", "setting": "[3]", "value": 10.5, "unit": "µM"}, {"measurement": "IC50", "setting": "[4]", "value": 5.9, "unit": "µg/mL"}]}
{"molecule": "O=C(/C=C/c1ccc(O)c(O)c1)O[C@@H]1C[C@](O)(C(=O)O)C[C@@H](OC(=O)/C=C/c2ccc(O)c(O)c2)[C@H]1O", "values": [{"measurement": "inhibition", "setting": "[1]", "value": 51.5, "unit": "%"}, {"measurement": "IC50", "setting": "[2]", "value": 2.9, "unit": "µg/mL"}, {"measurement": "IC50", "setting": "[3]", "value": 11.4, "unit": "µM"}, {"measurement": "IC50", "setting": "[4]", "value": 5.6, "unit": "µg/mL"}]}
{"molecule": "CCOC(=O)[C@@]1(O)C[C@@H](OC(=O)/C=C/c2ccc(O)c(O)c2)[C@H](O)[C@H](OC(=O)/C=C/c2cc(OC)c(O)c(OC)c2)C1", "values": [{"measurement": "inhibition", "setting": "[1]", "value": 53.8, "unit": "%"}, {"measurement": "IC50", "setting": "[2]", "value": 2.7, "unit": "µg/mL"}, {"measurement": "IC50", "setting": "[3]", "value": 80.5, "unit": "µM"}, {"measurement": "IC50", "setting": "[4]", "value": 9.5, "unit": "µg/mL"}]}
{"molecule": "CCOC(=O)[C@]1(O)C[C@@H](O)[C@@H](OC(=O)/C=C/c2cc(OC)c(O)c(OC)c2)[C@H](OC(=O)/C=C/c2ccc(O)c(O)c2)C1", "values": [{"measurement": "inhibition", "setting": "[1]", "value": 54.9, "unit": "%"}, {"measurement": "IC50", "setting": "[2]", "value": 2, "unit": "µg/mL"}, {"measurement": "IC50", "setting": "[3]", "value": 73.9, "unit": "µM"}, {"measurement": "IC50", "setting": "[4]", "value": 6.1, "unit": "µg/mL"}]}
{"molecule": "COC(=O)[C@]1(O)C[C@@H](O)[C@@H](OC(=O)/C=C/c2cc(OC)c(O)c(OC)c2)[C@H](OC(=O)/C=C/c2ccc(O)c(O)c2)C1", "values": [{"measurement": "inhibition", "setting": "[1]", "value": 56, "unit": "%"}, {"measurement": "IC50", "setting": "[2]", "value": 1.8, "unit": "µg/mL"}, {"measurement": "IC50", "setting": "[3]", "value": 33.8, "unit": "µM"}, {"measurement": "IC50", "setting": "[4]", "value": 8.3, "unit": "µg/mL"}]}
{"molecule": "COC(=O)[C@@]1(O)C[C@@H](OC(=O)/C=C/c2ccc(O)c(O)c2)[C@H](O)[C@H](OC(=O)/C=C/c2cc(OC)c(O)c(OC)c2)C1", "values": [{"measurement": "inhibition", "setting": "[1]", "value": 54.7, "unit": "%"}, {"measurement": "IC50", "setting": "[2]", "value": 2.2, "unit": "µg/mL"}, {"measurement": "IC50", "setting": "[3]", "value": 41.1, "unit": "µM"}, {"measurement": "IC50", "setting": "[4]", "value": 8.5, "unit": "µg/mL"}]}
{"molecule": "COc1cc(C(=O)O)ccc1O[C@@H]1O[C@H](COC(=O)/C=C/c2cc(OC)c(O)c(OC)c2)[C@@H](O)[C@H](O)[C@H]1O", "values": [{"measurement": "inhibition", "setting": "[1]", "value": 38.4, "unit": "%"}, {"measurement": "IC50", "setting": "[2]", "value": 46.3, "unit": "µg/mL"}, {"measurement": "IC50", "setting": "[3]", "value": "> 186", "unit": "µM"}, {"measurement": "IC50", "setting": "[4]", "value": 22.7, "unit": "µg/mL"}]}
{"molecule": "O=C1O[C@H]([C@@H](O)CO)C(O)=C1O", "note": "[ASCORBIC ACID]", "values": [{"measurement": "inhibition", "setting": "[1]", "value": 44.1, "unit": "%"}, {"measurement": "IC50", "setting": "[2]", "value": "> 50", "unit": "µg/mL"}, {"measurement": "IC50", "setting": "[4]", "value": 5.5, "unit": "µg/mL"}]}
{"molecule": "O=C(O)/C=C/c1ccc(O)c(O)c1", "note": "[CAFFEIC ACID]", "values": [{"measurement": "inhibition", "setting": "[1]", "value": 54.1, "unit": "%"}, {"measurement": "IC50", "setting": "[2]", "value": 0.5, "unit": "µg/mL"}, {"measurement": "IC50", "setting": "[4]", "value": 3.2, "unit": "µg/mL"}]}
{"molecule": "CCOC(=O)[C@]1(O)C[C@@H](O)[C@@H](O)[C@H](OC(=O)/C=C/c2ccc(O)c(O)c2)C1", "note": "[ETHYL CHLOROGENATE]", "values": [{"measurement": "inhibition", "setting": "[1]", "value": 51.1, "unit": "%"}, {"measurement": "IC50", "setting": "[2]", "value": 1, "unit": "µg/mL"}, {"measurement": "IC50", "setting": "[3]", "value": 116, "unit": "µM"}, {"measurement": "IC50", "setting": "[4]", "value": 7.1, "unit": "µg/mL"}]}
{"molecule": "COC(=O)C1=CO[C@@H](O[C@@H]2O[C@H](CO)[C@@H](O)[C@H](O)[C@H]2O)[C@@H]2C(CO)=CC[C@H]12", "note": "[GENIPOSIDE]", "values": [{"measurement": "inhibition", "setting": "[1]", "value": 2, "unit": "%"}, {"measurement": "IC50", "setting": "[2]", "value": "> 50", "unit": "µg/mL"}, {"measurement": "IC50", "setting": "[3]", "value": "> 257", "unit": "µM"}, {"measurement": "IC50", "setting": "[4]", "value": "> 50", "unit": "µg/mL"}]}
{"molecule": "O=C(O)C1=CO[C@@H](O[C@@H]2O[C@H](CO)[C@@H](O)[C@H](O)[C@H]2O)[C@@H]2C(CO)=CC[C@H]12", "note": "[GENIPOSIDIC ACID]", "values": [{"measurement": "inhibition", "setting": "[1]", "value": 4.8, "unit": "%"}, {"measurement": "IC50", "setting": "[2]", "value": "> 50", "unit": "µg/mL"}, {"measurement": "IC50", "setting": "[3]", "value": "> 267", "unit": "µM"}, {"measurement": "IC50", "setting": "[4]", "value": "> 50", "unit": "µg/mL"}]}
{"molecule": "O=c1c(O[C@@H]2O[C@H](CO)[C@@H](O)[C@H](O)[C@H]2O)c(-c2ccc(O)c(O)c2)oc2cc(O)cc(O)c12", "note": "[ISOQUERCETIN]", "values": [{"measurement": "inhibition", "setting": "[1]", "value": 49.9, "unit": "%"}, {"measurement": "IC50", "setting": "[2]", "value": 3.4, "unit": "µg/mL"}, {"measurement": "IC50", "setting": "[4]", "value": 16.6, "unit": "µg/mL"}]}
{"molecule": "O=C(O)c1ccc(O)c(O)c1", "note": "[PROTOCATECHUIC ACID]", "values": [{"measurement": "inhibition", "setting": "[1]", "value": 38.1, "unit": "%"}, {"measurement": "IC50", "setting": "[2]", "value": 13, "unit": "µg/mL"}, {"measurement": "IC50", "setting": "[4]", "value": 6.9, "unit": "µg/mL"}]}
{"molecule": "O=c1c(O)c(-c2ccc(O)c(O)c2)oc2cc(O)cc(O)c12", "note": "[QUERCETIN]", "values": [{"measurement": "inhibition", "setting": "[1]", "value": 54.2, "unit": "%"}, {"measurement": "IC50", "setting": "[2]", "value": "> 50", "unit": "µg/mL"}, {"measurement": "IC50", "setting": "[4]", "value": 5.9, "unit": "µg/mL"}]}
{"molecule": "Oc1ccc(/C=C/c2cc(O)cc(O)c2)cc1", "note": "[RESVERATROL]", "values": [{"measurement": "inhibition", "setting": "[1]", "value": 39.1, "unit": "%"}, {"measurement": "IC50", "setting": "[2]", "value": 37.9, "unit": "µg/mL"}, {"measurement": "IC50", "setting": "[4]", "value": 17.1, "unit": "µg/mL"}]}
{"molecule": "VITAMIN E [listing 1 of 2 here]", "values": [{"measurement": "IC50", "setting": "[2]", "value": "> 50", "unit": "µg/mL"}, {"measurement": "IC50", "setting": "[4]", "value": 9.4, "unit": "µg/mL"}]}
{"molecule": "VITAMIN E [listing 2 of 2 here]", "values": [{"measurement": "inhibition", "setting": "[1]", "value": 61.2, "unit": "%"}]}
